MT stabilizer = microtubule stabilizers in HeLa cells. % tubulin-high responders, % at 10 µM. AID 2205. 0.83% of 200,000 active. HeLa tubulin immunostaining HCS, 24 h; share of cells brighter than vehicle mean+2SD;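 active = plate Z-score above 3 for both tubulin-high and condensed-nucleus cell shares, with cell loss under 80%, at 10 µM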;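 note: anti alpha tubulin signal scored within the nucleus-defined area of each cell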
Ba/F3 V617F tox = loss of viability in JAK2V617F-driven Ba/F3 cells. 1.1% of 220,000 active. inhibition, % at 5.6 µM. Ba/F3 EpoR-JAK2V617F viability, ATP luminescence;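 active = inhibition above the campaign mean plus 3 SD over all tested compounds, cut at about 24% in these data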;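 note: cytokine-independent growth of Ba/F3 cells driven by EpoR plus mutant JAK2; 0% = DMSO-treated cells and 100% = JAK inhibitor I control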
APP transl inh = APP translation inhibition; SH-SY5Y APP 5'UTR-luciferase reporter, luminescence; inhibition, % at 2 µM; 0.82% of 190,000 active;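 active = inhibition above a set limit, derived from the sample mean plus 3 SD, cut at about 45% in these data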
BaF3 parental = reduces parental Ba/F3 cell viability, JAK2V617F counter-screen | CellTiter-Glo ATP luminescence | AID 1486 | inhibition, % at 5.6 µM | 1.1% of 220,000 active;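 active = inhibition above a per-campaign cutoff, the mean inhibition of all tested compounds plus 3 SD, cut at about 27% in these data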;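 note: 0% = DMSO wells and 100% = JAK Inhibitor I control wells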
b-catenin transl = modulators of beta-catenin nuclear translocation | nuclear translocation activity, % at 5 µM | HeLa beta-catenin nuclear translocation, immunofluorescence imaging | 0.3% of 190,000 active | AID 1665;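 active = nuclear translocation activity above 50% at 5 µM, with a well cell count of 50 or more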;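 note: per-cell ratio of nuclear to cytoplasmic median beta-catenin stain intensity; plate controls were DMSO negative control for no effect and GSK-3 inhibitor IX positive control for full effect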
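Test system: human HeLa cells, endogenous beta-catenin. Times: 24 h compound exposure, 37°C. Measured by: beta-catenin immunofluorescence imaging with DAPI.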
IEC-6 cytotox = counter-screen for KLF5 inhibitors: cytotoxicity in IEC-6 cells | IEC-6 cytotoxicity, luminescence viability | inhibition, % at 5 µM | 0.78% of 290,000 active | AID 1825; in the data active = inhibition above about 22%;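 note: 0% = plate median of test compound wells and 100% = cytotoxic reference compound wells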
* marks the source's active call; other numbers are inactive results; . = no result shown. Rows were chosen to be rich in hits. Some 2.2% of all compounds tested hit in one or more screens of this group.

SMILES	MT stabilizer	Ba/F3 V617F tox	APP transl inh	BaF3 parental	b-catenin transl	IEC-6 cytotox
COc1ccc(-c2cc3nc4n(c(=O)c3s2)CCC4)cc1	2.3	2.2	-159.5	5.3	.	3.2
COCCOC(=O)c1[nH]c2c(c1C)C(=O)CC(c1cc(OC)ccc1OC)C2 (centres undefined)	4.2	-6.0	-12.4	-0.6	1.4	3.4
COc1ccc(C2=NOC(C(=O)NCc3ccc(F)cc3)C2)cc1 (centres undefined)	6.3	-3.3	2.5	3.9	65.4*	6.3
COc1ccc(NC(=O)c2cccc(Oc3ccc([N+](=O)[O-])cc3Cl)c2)cc1	8.3	1.4	-8.0	3.4	92.6*	1.7
Cc1noc(C)c1S(=O)(=O)Nc1ccc(C#N)cc1	.	.	.	.	.	-6.8
CC(=O)Nc1ccc(NC(=O)C(C)Sc2n[nH]c(=O)n2Cc2ccccc2)cc1 (centres undefined)	.	.	.	.	.	-2.6
CC#CC[N+](C)(C)CCCCCCCC	.	66.1*	.	63.4*	2.9	8.4
COC(=O)CCC(=O)NC(=S)Nc1ccc(S(=O)(=O)Nc2cc(OC)nc(OC)n2)cc1	3.1	0.0	-8.3	4.7	.	-0.3
NS(=O)(=O)c1ccc(CCNC(=O)NC2(C(F)(F)F)Oc3ccccc3O2)cc1	5.0	57.3*	24.7	39.5*	-4.7	11.6
Cc1c(C(=O)N/N=C/C(C)C)[nH]c2c([N+](=O)[O-])cccc12	5.9	-2.2	92.4*	2.8	-0.5	7.3
Cc1ccc(S(=O)(=O)Nc2ccc(Br)cc2C(NCC(=O)O)c2ccccc2)cc1 (centres undefined)	3.3	-0.5	-10.6	-0.8	1.2	3.6
Cn1c(=O)c2nc(NCc3ccccc3)cnc2n(C)c1=O	4.8	-4.3	-7.4	3.9	0.9	-4.3
O=C(NCc1cccnc1)c1c[nH]c2cc3c(cc2c1=O)OCCO3	3.6	27.2*	-79.9	40.9*	-5.5	9.3
Cc1cc(OCC(=O)Nc2ccc3oc(=O)ccc3c2)ccc1Cl	.	.	.	.	.	2.8
Cc1ccc(OCC(O)CN2CC3(C)CC2CC(C)(C)C3)cc1 (centres undefined)	1.9	-2.8	6.8	3.6	-1.1	-1.7
COc1ccc(C2=NN(CC(=O)Nc3ccccc3C)C(=O)CC2)cc1	.	-0.9	.	57.5*	0.3	2.5
CCc1nc(C)cn1S(=O)(=O)c1ccc([N+](=O)[O-])cc1	1.6	-1.5	-0.2	3.8	-0.5	1.0
CN(Cc1nccn1C)C(=O)C1CCC(=O)N(CCc2ccc(Cl)cc2)C1 (centres undefined)	.	.	.	.	.	0.0
Cc1ccccc1C1c2[nH]c3ccccc3c2CCN1Cc1cccn1-c1ncccn1 (centres undefined)	.	1.8	.	32.0*	0.7	6.7
CCOC(=O)c1c(NC(=O)CN2C(=O)NC3(CCCCC3C)C2=O)sc(C)c1C (centres undefined)	1.6	1.4	10.8	5.7	1.0	6.1
CC(=O)c1c(COC(=O)c2ccc(C)cc2)nc2ccccc2[n+]1[O-]	.	-3.4	.	50.8*	0.3	-0.3
CCCNc1nc2c(c(=O)n(C)c(=O)n2C)n1Cc1cccc(C)c1	2.6	42.4*	-7.8	44.8*	-3.9	3.6
FC(F)(F)c1ccccc1NC(=S)N/N=C1\CC2CC=CC12 (centres undefined)	10.5	4.4	85.5*	11.1	.	0.2
O=C(COc1ccc(S(=O)(=O)Nc2ccccc2)cc1)NCc1ccncc1	8.2	-5.2	14.4	53.6*	-0.8	-4.9
CC[n+]1c(/C=C2/C=C(C)CC(C)C2)sc2ccccc21 (centres undefined)	2.9	60.5*	8.9	54.8*	-0.8	1.3
SMILES	MT stabilizer	Ba/F3 V617F tox	APP transl inh	BaF3 parental	b-catenin transl	IEC-6 cytotox
CCN(CC)CCOc1ccc(Br)cc1	4.3	-0.4	0.6	2.2	-1.8	2.3
COC(=O)CSC1=C(C#N)C(c2ccc(C)o2)CC(=O)N1 (centres undefined)	17.3*	7.4	-7.9	42.6*	2.3	6.1
Cc1cc2nc3ccc(=[N+](C)C)cc-3sc2cc1N	.	68.3*	.	84.8*	1.1	16.1
CCCC(=O)NC(c1ccc(Cl)cc1Cl)c1ccc2cccnc2c1O (centres undefined)	.	.	.	.	.	19.0
CC[N+](CC)(CC#Cc1ccccc1)CC#Cc1ccccc1	.	89.3*	.	66.8*	0.4	3.3
COC(=O)c1cc(Cl)c(NC(=O)/C=C/c2ccc(OC)cc2)cc1OC	25.6*	-1.4	24.0	1.4	7.7	-5.7
CCn1c(CNc2ccc(F)cc2)nnc1SCCN1CCCCC1	4.7	-2.5	-7.4	93.4*	-2.5	-2.5
Cc1cc2c(cc1C)C(c1ccccc1F)CC(=O)N2 (centres undefined)	.	.	.	.	.	3.4
Cc1cc(/C=c2/sc3nc4ccccc4n3c2=O)c(C)n1-c1ccccn1	1.4	-1.1	59.8*	0.4	0.9	4.8
COc1ccc(N(C(=O)c2ccco2)C(C(=O)NC2CCCCC2)c2cccs2)cc1OC (centres undefined)	3.0	-2.1	-2.9	-0.6	-0.2	-0.9
CCOc1ccc(NS(=O)(=O)c2cc(NC(=O)c3ccc(C)cc3)ccc2Cl)cc1	20.7*	80.3*	87.0*	70.1*	24.3	55.9*
Oc1c(CN2CCCCC2)cc(COCc2ccccc2)c2cccnc12	17.5	88.6*	85.1*	98.9*	0.3	2.3
CN(c1ccccc1)S(=O)(=O)c1ccc(C(=O)OCC(=O)NCc2cccs2)cc1	.	-0.9	.	-10.9	1.8	1.7
OC[C@H](O)[C@H](O)[C@@H](O)[C@@H](O)[C@@H]1SC(c2ccccc2)=NN1c1ccccc1	.	-2.7	.	-3.7	0.2	-5.7
Cc1csc2ncnc(NCCc3ccccn3)c12	6.2	36.9*	-20.4	77.5*	1.8	-1.9
CNC(=S)Nc1ccc(N2CCN(c3ccc(C(F)(F)F)cn3)CC2)nc1	.	-1.4	.	1.2	-0.7	0.5
COc1ccc(C(=O)Nc2ccccc2C(=O)NCc2cccnc2)cc1	.	.	.	.	.	-3.5
Cc1ccn2c(Nc3ccccc3)c(-c3ccccn3)nc2c1	4.8	3.8	59.1*	6.8	2.2	-2.1
Cc1cc(NC(=O)CSc2nc(C(C)(C)C)nc3ccccc23)no1	14.2*	-0.4	49.1*	3.5	11.4	-1.8
COc1ccc(CCN(C)C2CCCN(S(=O)(=O)c3ccccc3)C2)cc1OC (centres undefined)	.	.	.	.	.	-2.3
O=S(Cc1ccc(Cl)cc1)CC(O)(c1ccccc1)c1ccccc1 (centres undefined)	32.6*	-1.8	3.7	4.0	-0.7	4.0
CCOC(=O)c1c(C)c(C(=O)NCCOC)c(C)n1CC	2.1	2.4	-7.6	8.0	0.0	-2.1
CCOc1cc(S(=O)(=O)NCc2cccs2)ccc1Cl	2.6	0.3	1.8	6.4	0.4	-0.4
COc1ccc(NC(=O)CN2C(=O)NC(C)(c3ccc(C)cc3)C2=O)c([N+](=O)[O-])c1 (centres undefined)	.	.	.	.	.	-4.2
CCCNC(=O)Nc1cc(OC)c(OC)cc1Cc1nccc2cc(OC)c(OC)cc12	.	.	.	.	.	-0.9
COC(=O)c1ccc(C)c(NS(=O)(=O)c2ccc(C)c([N+](=O)[O-])c2)c1	2.6	1.1	-15.0	1.1	-2.9	-1.1
O=[N+]([O-])c1ccc(O)c(C=Nc2cccc3ccccc23)c1	.	.	.	.	.	16.2
O=C(NCC(=O)N(c1ccc(F)cc1)C(C(=O)NC1CCCC1)c1ccncc1)c1ccco1 (centres undefined)	.	.	.	.	.	5.3
Cc1ccc(NC(=O)Cn2c(=O)c3cccn3c3ccccc32)c(Cl)c1	.	.	.	.	.	6.8

Source: PubChem BioAssay (several laboratories)
